Activity calls are given as the source filed them. The calls are words filed in the database; no cut-off is given here.
Tests used:
[1] = Drug localization in lysosomes of Trypanosoma brucei bloodstream form at 10 ug/ml measured after 6 hrs in presence of bafilomycin Al by TbCatL antibody based immunofluorescence microscopy; format: ADME, subcellular, Lysosome; details: dose 10 µg/ml
Outline: (§1)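 Parasites exposed to compound 10 μg mL⁻¹ for 6 h, with or without BafA1 8 nM; fixed 4% PFA, permeabilized 0.1% Triton X-100, blocked 1% BSA, rabbit anti-TbCatL 1:200 overnight at 4 °C, then Alexa 488 anti-rabbit 2 μg mL⁻¹ 1 h at 37 °C; fluorescence microscopy.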

[2] = Toxicity in BALB/c mouse infected with bioluminescent Trypanosoma brucei brucei GVR35-VSL2 expressing red-shifted luciferase assessed as shaking in animal at 0.25 to 20 mg/kg, ip administered once daily for 4 days; format: organism-based; details: in vivo, 96 h, dose 0.25-20 mg/kg, time 4 day
Outline: (§2)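 Infected BALB/c mice (bioluminescent T. brucei, 30,000 parasites) dosed i.p. or orally once daily for 4 days starting day 4 post-infection; observed for piloerection, hunching, shaking, lack of activity and body weight change.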

Trypanosoma brucei [3] = experiment: Resistant development in Trypanosoma brucei harboring aqp null mutants assessed as fold reduction in sensitivity incubated for 48 hrs by resazurin dye based analysis relative to control; format: functional
Outline: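 Tbaqp null mutant bloodstream lines tested in the 48 h resazurin microtiter assay: 2.5×10^4 parasites mL^-1 at 37 °C, then 16 h with resazurin and fluorescence read-out. EC50 found for each line in triplicate.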

[4] = Toxicity in BALB/c mouse infected with bioluminescent Trypanosoma brucei brucei GVR35-VSL2 expressing red-shifted luciferase assessed as hunching in animal at 0.25 to 20 mg/kg, ip administered once daily for 4 days; format: organism-based; details: in vivo, 96 h, dose 0.25-20 mg/kg, time 4 day; outline: as §2
Trypanosoma brucei [5] = experiment: Resistance development in blood stream form of Trypanosoma brucei assessed as fold increase in resistance at 10 ug/ml preincubated for 6 hrs with bafilomycin Al followed by compound addition and measured after 48 hrs by resazurin dye-based analysis; format: functional; details: dose 10 µg/ml
Outline: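 Bloodstream-form T. brucei pre-incubated 6 h in 4 or 8 nM bafilomycin A1, then given compound and kept in BafA1. The run then followed the 48 h microtiter resazurin assay: start at 2.5×10^4 mL^-1, 37 °C, 16 h resazurin, fluorescence ex 545/em 590 nm. Done in triplicate.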

[6] = Toxicity in BALB/c mouse infected with bioluminescent Trypanosoma brucei brucei GVR35-VSL2 expressing red-shifted luciferase assessed as hunching in animal at 20 mg/kg, po administered once daily for 4 days; format: organism-based; details: in vivo, 96 h, time 4 day; outline: as §2
[7] = Toxicity in BALB/c mouse infected with bioluminescent Trypanosoma brucei brucei GVR35-VSL2 expressing red-shifted luciferase assessed as lack of activity in animal at 20 mg/kg, po administered once daily for 4 days; format: organism-based; details: in vivo, 96 h, time 4 day; outline: as §2
[8] = Toxicity in BALB/c mouse infected with bioluminescent Trypanosoma brucei brucei GVR35-VSL2 expressing red-shifted luciferase assessed as lack of activity in animal at 0.25 to 20 mg/kg, ip administered once daily for 4 days; format: organism-based; details: in vivo, 96 h, dose 0.25-20 mg/kg, time 4 day; outline: as §2
[9] = Drug localization in lysosomes of Trypanosoma brucei bloodstream form at 10 ug/ml measured after 6 hrs by TbCatL antibody based immunofluorescence microscopy; format: ADME, subcellular, Lysosome; details: dose 10 µg/ml; outline: as §1
[10] = Metabolic stability in mouse liver microsomes assessed as half life at 1 uM measured upto 60 mins in presence of NADPH by LC-MS/MS analysis; format: ADME, Microsome; details: 1 h
[11] = Selectivity index, ratio of EC50 for cytotoxicity against rat L6 cells to EC50 for antitrypanosomal activity against bloodstream form of Trypanosoma brucei brucei 221a variant; format: toxicity, cell-based; details: read-out: Ratio EC50
Outline: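 L6 rat myoblasts seeded at 1×10^4 mL^-1 in RPMI-1640 with a compound concentration range for 6 days at 37 °C. Resazurin added for 6 h, then fluorescence read.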

[12] = Toxicity in BALB/c mouse infected with bioluminescent Trypanosoma brucei brucei GVR35-VSL2 expressing red-shifted luciferase assessed as piloerection in animal at 0.25 to 20 mg/kg, ip administered once daily for 4 days; format: organism-based; details: in vivo, 96 h, dose 0.25-20 mg/kg, time 4 day; outline: as §2
Plasmodium falciparum = experiment: Antiplasmodial activity against Plasmodium falciparum 3D7 infected in human erythrocytes assessed as inhibition of asexual parasite development measured after 96 hrs by fluorescence based assay; format: functional, organism-based; details: 3D7, Erythrocyte
Outline: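 3D7 asexual parasites in human erythrocytes (RPMI 1640, 0.5% Albumax II, 50 μM hypoxanthine, 2 mM L-glutamine, 5% CO2), 2% parasitemia/1% hematocrit; compound in DMSO dilutions, 96 h at 37 °C. Freeze-thaw, SYBR green lysis buffer, 1 h, fluorescence ex 485/em 535 nm. Normalized to DMSO and 1 μM dihydroartemisinin; EC50 from triplicate independent dose-response curves.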

[13] = system: Trypanosoma brucei brucei; experiment: Antitrypanosomal activity against stage-2 bioluminescent Trypanosoma brucei brucei GVR35-VSL2 expressing red-shifted luciferase infected in CD-1 mouse assessed as reduction in parasite growth at 10 to 20 mg/kg, ip administered daily for 3 days starting from 13 days post infection by bioluminescence based assay; format: functional, organism-based; details: dose 10-20 mg/kg, time 3.0 day
Trypanosoma brucei [14] = experiment: Antitrypanosomal activity against blood stream form of Trypanosoma brucei 221a variant assessed as lethality at >=1.2 nM incubated for 3 days followed by replacement with fresh medium without compound and measured for 12 days by resazurin dye based fluorescence analysis relative to control; format: functional; details: time 3 day
Outline: (§3)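 Bloodstream-form T. brucei seeded in flasks at 10^5 mL^-1 with a range of compound concentrations. Every 24 h parasites were sub-cultured back to 10^5 mL^-1 in continued compound presence, through day 10. Growth reported as cumulative parasite number. In a washout arm, parasites were exposed for 3 days, moved to compound-free medium and followed for 12 days.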

[15] = Apparent permeability across apical to basolateral side in MDCK-MDR1 cells at 10 uM measured for 60 mins by LC-MS/MS analysis; format: ADME, cell-based, Canis lupus familiaris; details: dog
Outline: (§4)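 MDCKII-hMDR1 monolayers on inserts, compound 10 μM (1% DMSO) in duplicate, 60 min at 37 °C, bidirectional, with and without elacridar 2 μM. Amprenavir as P-gp control, Lucifer yellow for monolayer integrity; compound quantified by LC–MS/MS.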

[16] = Apparent permeability across basolateral to apical side in MDCK-MDR1 cells at 10 uM measured for 60 mins by LC-MS/MS analysis; format: ADME, cell-based, Canis lupus familiaris; details: dog, mdck-mdr1, 1 h, 10 µM; outline: as §4
Trypanosoma brucei [17] = experiment: Antitrypanosomal activity against blood stream form of Trypanosoma brucei 221a variant assessed as parasite growth inhibition at 0.3 nM preincubated for 24 hrs followed by subculturing with fresh medium with compounds and measured after 6 days by resazurin dye based fluorescence analysis; format: functional, organism-based; details: time 7.0 day; outline: as §3
Trypanosoma brucei [18] = experiment: Antitrypanosomal activity against blood stream form of Trypanosoma brucei 221a variant assessed as parasite growth inhibition measured after 48 hrs by resazurin dye based fluorescence analysis; format: functional, organism-based
Outline: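 Bloodstream-form T. b. brucei 221a (MiTat1.2a) in modified Iscove's medium at 37 °C, started at 2.5×10^4 mL^-1 with a concentration range. After 48 h, resazurin was added for a further 16 h. Fluorescence read at ex 545/em 590 nm. EC50 and EC90 taken from three independent replicates.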

[19] = Drug uptake in blood stream form of Trypanosoma brucei at 10 ug/ml incubated for 6 hrs in presence of bafilomycin Al by fluorescence microscopy; format: ADME, tissue-based; details: dose 10 µg/ml
Outline: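 Bloodstream-form T. brucei incubated 6 h with compound 10 μg mL⁻¹ with or without 8 nM BafA1, then imaged by fluorescence microscopy.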

With `CS(=O)(=O)O.CS(=O)(=O)O.N=C(N)c1ccc2nc(C3CCC(c4nc5ccc(C(=N)N)cc5s4)CC3)sc2c1` (stereo unspecified) the Drug uptake [1] was “Not Active”, the Activity [2] was “Non-Toxic” and the “fold change (FC)” value (Trypanosoma brucei [3]) was 1.3. The Activity [4] was “Non-Toxic”, the “fold change (FC)” value (Trypanosoma brucei [5]) was 5 and the Activity [6] was “Non-Toxic”. The Activity [7] was “Non-Toxic”, the Activity [8] was “Non-Toxic” and the Drug uptake [9] was “Active”. The t1/2 [10] was over 60 min, the selectivity ratio [11] was 26300 and the Activity [12] was “Non-Toxic”. The EC50 (Plasmodium falciparum) was 25.3 nM, the Activity [13] was “inactive” and the Activity (Trypanosoma brucei [14]) was 100%. The Papp A→B at 1 h, 10 µM [15] was under 0.1 ×10⁻⁶ cm/s, the Papp [16] was 0.4 10^-6 cm/s and the Activity (Trypanosoma brucei [17]) was “Active”. The EC50 (Trypanosoma brucei [18]; 48 h) was 1 nM, the EC90 (Trypanosoma brucei [18]; time 48 hrs) was 1 nM and the Drug uptake [19] was “Not Active”.
